Laboratory results as given in ChEMBL document CHEMBL5214961, “Novel Allosteric Inhibitor-Derived AKT Proteolysis Targeting Chimeras (PROTACs) Enable Potent and Selective AKT Degradation in KRAS/BRAF Mutant Cells” (J Med Chem, 2022).
The source made the active and inactive calls. The rule behind the calls is not given here.

Tests used:
[1] = target: von Hippel-Lindau disease tumor suppressor/RAC-alpha serine/threonine-protein kinase (Homo sapiens) (UniProt P31749+P40337); assay: Protac activity at VHL/AKT in human PC-3 cells assessed as reduction in total Akt level at 1 uM incubated for 24 hrs by Western blot analysis; assay type: cell-based
How it was run: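 Cells grown in DMEM with 10% FBS at 37 °C, 5% CO2, then exposed to compound at 1 μM for 24 h. Lysates made in 2X urea/SDS sample buffer, run on 4–12% Bis-Tris gels, transferred to PVDF, probed for total AKT overnight at 4 °C; HRP/chemiluminescence detection with β-actin as loading control.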

PC-3 = assay: Inhibition of colony formation in human PC-3 cells at 0.1 to 10 uM incubated for 2 weeks with media replacement for every 2 days by crystal violet staining based analysis; assay type: functional, cell-based; details: dose 0.1-10 µM
How it was run: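 PC3 cells kept 14 days with compound; compound-containing medium replenished every two days. Viable cells stained with 0.5% crystal violet.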

[2] = target: RAC-beta serine/threonine-protein kinase (Homo sapiens, UniProt P31751); assay: Inhibition of AKT2 (unknown origin) preincubated for 20 mins followed by [33P]-ATP addition measured after 120 mins by hotspot kinase assay
[3] = target: RAC-gamma serine/threonine-protein kinase (Homo sapiens, UniProt Q9Y243); assay: Inhibition of AKT3 (unknown origin) preincubated for 20 mins followed by [33P]-ATP addition measured after 120 mins by hotspot kinase assay
[4] = target: RAC-alpha serine/threonine-protein kinase (Homo sapiens, UniProt P31749); assay: Inhibition of AKT1 (unknown origin) preincubated for 20 mins followed by [33P]-ATP addition measured after 120 mins by hotspot kinase assay
SW-620 = assay: Antiproliferative activity against human SW620 cells harboring KRAS mutant assessed as inhibition of cell growth incubated for 5 days by IncuCyte live-cell imaging analysis; assay type: functional, cell-based; details: SW-620, 120 h

von Hippel-Lindau disease tumor suppressor/RAC-alpha serine/threonine-protein kinase (Homo sapiens), sequence (P31749 whole entry, looked up): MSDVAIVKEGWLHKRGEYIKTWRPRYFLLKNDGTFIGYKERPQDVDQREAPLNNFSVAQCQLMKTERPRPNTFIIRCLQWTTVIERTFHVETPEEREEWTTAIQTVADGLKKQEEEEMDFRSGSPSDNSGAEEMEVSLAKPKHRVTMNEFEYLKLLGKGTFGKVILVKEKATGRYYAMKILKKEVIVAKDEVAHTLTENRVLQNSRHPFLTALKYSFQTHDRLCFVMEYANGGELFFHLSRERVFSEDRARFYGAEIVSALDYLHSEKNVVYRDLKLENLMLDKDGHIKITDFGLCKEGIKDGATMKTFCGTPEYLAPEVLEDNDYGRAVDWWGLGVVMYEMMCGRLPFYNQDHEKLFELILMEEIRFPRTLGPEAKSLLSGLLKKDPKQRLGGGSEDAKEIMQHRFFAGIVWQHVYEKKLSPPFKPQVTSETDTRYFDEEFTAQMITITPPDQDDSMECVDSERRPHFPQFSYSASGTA
von Hippel-Lindau disease tumor suppressor/RAC-alpha serine/threonine-protein kinase (Homo sapiens), sequence (P40337 whole entry, looked up): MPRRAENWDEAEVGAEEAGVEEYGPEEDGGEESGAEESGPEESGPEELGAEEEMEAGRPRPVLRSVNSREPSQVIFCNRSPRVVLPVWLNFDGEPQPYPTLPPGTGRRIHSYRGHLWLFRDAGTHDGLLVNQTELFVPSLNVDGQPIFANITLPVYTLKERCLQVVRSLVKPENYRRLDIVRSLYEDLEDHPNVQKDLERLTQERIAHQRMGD
RAC-alpha serine/threonine-protein kinase, sequence (P31749 whole entry): as the sequence (P31749 whole entry, looked up) above
RAC-gamma serine/threonine-protein kinase, sequence (Q9Y243 whole entry): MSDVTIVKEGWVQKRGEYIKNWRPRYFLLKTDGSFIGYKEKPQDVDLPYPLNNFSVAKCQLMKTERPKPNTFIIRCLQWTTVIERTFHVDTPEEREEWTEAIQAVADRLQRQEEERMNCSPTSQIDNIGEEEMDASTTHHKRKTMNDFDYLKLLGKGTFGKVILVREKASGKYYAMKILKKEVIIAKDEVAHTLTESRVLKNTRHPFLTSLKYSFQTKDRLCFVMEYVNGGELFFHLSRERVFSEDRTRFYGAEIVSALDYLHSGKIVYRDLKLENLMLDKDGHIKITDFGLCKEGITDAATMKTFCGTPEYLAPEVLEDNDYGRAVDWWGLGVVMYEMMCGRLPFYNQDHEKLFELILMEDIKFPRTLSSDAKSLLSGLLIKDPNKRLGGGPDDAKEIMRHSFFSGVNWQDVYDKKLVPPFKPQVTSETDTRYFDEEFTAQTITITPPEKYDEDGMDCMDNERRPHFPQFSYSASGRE
RAC-beta serine/threonine-protein kinase, sequence (P31751 whole entry): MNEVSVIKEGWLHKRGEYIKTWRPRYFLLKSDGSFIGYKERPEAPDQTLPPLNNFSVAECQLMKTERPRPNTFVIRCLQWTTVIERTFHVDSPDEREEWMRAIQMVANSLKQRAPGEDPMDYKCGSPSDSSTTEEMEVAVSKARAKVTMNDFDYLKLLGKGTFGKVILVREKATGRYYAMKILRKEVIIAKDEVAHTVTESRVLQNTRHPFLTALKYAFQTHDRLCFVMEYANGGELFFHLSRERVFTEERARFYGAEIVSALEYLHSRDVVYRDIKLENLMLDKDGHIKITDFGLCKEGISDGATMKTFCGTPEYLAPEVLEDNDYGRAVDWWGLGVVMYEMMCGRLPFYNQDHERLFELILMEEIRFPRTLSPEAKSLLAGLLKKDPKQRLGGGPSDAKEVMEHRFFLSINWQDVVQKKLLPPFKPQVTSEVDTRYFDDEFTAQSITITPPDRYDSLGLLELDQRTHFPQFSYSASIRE

Structure (SMILES) | Activity [1] | also measured
Cc1ncsc1-c1ccc(CNC(=O)[C@@H]2C[C@@H](O)CN2C(=O)[C@@H](NC(=O)CCOCCNC(=O)CCc2cccc(-c3ccc4nc(-c5cccnc5N)n(-c5ccc(C6(N)CCC6)cc5)c4n3)c2)C(C)(C)C)cc1 | Active | –
Cc1ncsc1-c1ccc(CNC(=O)[C@@H]2C[C@@H](O)CN2C(=O)[C@@H](NC(=O)CCCCCCCC(=O)NCCc2cccc(-c3ccc4nc(-c5cccnc5N)n(-c5ccc(C6(N)CCC6)cc5)c4n3)c2)C(C)(C)C)cc1 | Active | –
Cc1ncsc1-c1ccc(CNC(=O)[C@@H]2C[C@@H](O)CN2C(=O)[C@@H](NC(=O)COCCOCCOCCNC(=O)CCc2cccc(-c3ccc4nc(-c5cccnc5N)n(-c5ccc(C6(N)CCC6)cc5)c4n3)c2)C(C)(C)C)cc1 | Active | –
Cc1ncsc1-c1ccc(CNC(=O)[C@@H]2C[C@@H](O)CN2C(=O)[C@@H](NC(=O)CCOCCOCCOCCOCCOCCC(=O)NCCc2cccc(-c3ccc4nc(-c5cccnc5N)n(-c5ccc(C6(N)CCC6)cc5)c4n3)c2)C(C)(C)C)cc1 | Active | –
Cc1ncsc1-c1ccc([C@H](C)NC(=O)[C@H]2C[C@H](O)CN2C(=O)[C@@H](NC(=O)CCCCCCCCCCNC(=O)CCc2cccc(-c3ccc4nc(-c5cccnc5N)n(-c5ccc(C6(N)CCC6)cc5)c4n3)c2)C(C)(C)C)cc1 | – | IC50 [2]: 86 nM; IC50 [3]: 407 nM; IC50 [4]: 684 nM
Cc1ncsc1-c1ccc(CNC(=O)[C@@H]2C[C@@H](O)CN2C(=O)[C@@H](NC(=O)CCOCCOCCNC(=O)CCc2cccc(-c3ccc4nc(-c5cccnc5N)n(-c5ccc(C6(N)CCC6)cc5)c4n3)c2)C(C)(C)C)cc1 | Active | –
Cc1ncsc1-c1ccc([C@H](C)NC(=O)[C@H]2C[C@H](OCc3ccccc3)CN2C(=O)[C@@H](NC(=O)CCCCCCCCCCNC(=O)CCc2cccc(-c3ccc4nc(-c5cccnc5N)n(-c5ccc(C6(N)CCC6)cc5)c4n3)c2)C(C)(C)C)cc1 | – | IC50 (SW-620): > 10000 nM; IC50 [2]: 558 nM; IC50 [3]: 1800 nM; IC50 [4]: 1200 nM
Cc1ncsc1-c1ccc(CNC(=O)[C@@H]2C[C@@H](O)CN2C(=O)[C@@H](NC(=O)COCCNC(=O)CCc2cccc(-c3ccc4nc(-c5cccnc5N)n(-c5ccc(C6(N)CCC6)cc5)c4n3)c2)C(C)(C)C)cc1 | Active | –
Cc1ncsc1-c1ccc(CNC(=O)[C@@H]2C[C@@H](O)CN2C(=O)[C@@H](NC(=O)COCC(=O)NCCc2cccc(-c3ccc4nc(-c5cccnc5N)n(-c5ccc(C6(N)CCC6)cc5)c4n3)c2)C(C)(C)C)cc1 | Active | –
Cc1ncsc1-c1ccc(CNC(=O)[C@@H]2C[C@@H](O)CN2C(=O)[C@@H](NC(=O)COCCOCCOCCOCCOCC(=O)NCCc2cccc(-c3ccc4nc(-c5cccnc5N)n(-c5ccc(C6(N)CCC6)cc5)c4n3)c2)C(C)(C)C)cc1 | Active | –
Cc1ncsc1-c1ccc(CNC(=O)[C@@H]2C[C@@H](O)CN2C(=O)[C@@H](NC(=O)COCCOCCNC(=O)CCc2cccc(-c3ccc4nc(-c5cccnc5N)n(-c5ccc(C6(N)CCC6)cc5)c4n3)c2)C(C)(C)C)cc1 | Active | –
Cc1ncsc1-c1ccc(CNC(=O)[C@@H]2C[C@@H](O)CN2C(=O)[C@@H](NC(=O)CCOCCC(=O)NCCc2cccc(-c3ccc4nc(-c5cccnc5N)n(-c5ccc(C6(N)CCC6)cc5)c4n3)c2)C(C)(C)C)cc1 | Active | –

Continued, in another order:

Activity [1] | Structure (SMILES) | also measured
Active | Cc1ncsc1-c1ccc(CNC(=O)[C@@H]2C[C@@H](O)CN2C(=O)[C@@H](NC(=O)CCCCCCCCCC(=O)NCCc2cccc(-c3ccc4nc(-c5cccnc5N)n(-c5ccc(C6(N)CCC6)cc5)c4n3)c2)C(C)(C)C)cc1 | inhibition (PC-3): Active
Active | Cc1ncsc1-c1ccc(CNC(=O)[C@@H]2C[C@@H](O)CN2C(=O)[C@@H](NC(=O)CCCCCCCCCCNC(=O)CCc2cccc(-c3ccc4nc(-c5cccnc5N)n(-c5ccc(C6(N)CCC6)cc5)c4n3)c2)C(C)(C)C)cc1 | inhibition (PC-3): Active
Active | Cc1ncsc1-c1ccc(CNC(=O)[C@@H]2C[C@@H](O)CN2C(=O)[C@@H](NC(=O)CCCCCCCCC(=O)NCCc2cccc(-c3ccc4nc(-c5cccnc5N)n(-c5ccc(C6(N)CCC6)cc5)c4n3)c2)C(C)(C)C)cc1 | inhibition (PC-3): Active
Active | Cc1ncsc1-c1ccc(CNC(=O)[C@@H]2C[C@@H](O)CN2C(=O)[C@@H](NC(=O)CCCCCCCCCNC(=O)CCc2cccc(-c3ccc4nc(-c5cccnc5N)n(-c5ccc(C6(N)CCC6)cc5)c4n3)c2)C(C)(C)C)cc1 | –
Active | Cc1ncsc1-c1ccc(CNC(=O)[C@@H]2C[C@@H](O)CN2C(=O)[C@@H](NC(=O)CCCCCCCNC(=O)CCc2cccc(-c3ccc4nc(-c5cccnc5N)n(-c5ccc(C6(N)CCC6)cc5)c4n3)c2)C(C)(C)C)cc1 | –
Active | Cc1ncsc1-c1ccc(CNC(=O)[C@@H]2C[C@@H](O)CN2C(=O)[C@@H](NC(=O)CCCCCCCCNC(=O)CCc2cccc(-c3ccc4nc(-c5cccnc5N)n(-c5ccc(C6(N)CCC6)cc5)c4n3)c2)C(C)(C)C)cc1 | –
